These results are taken from ChEMBL document CHEMBL5038575, “Novel Functionalized Cannabinoid Receptor Probes: Development of Exceptionally Potent Agonists” (J Med Chem, 2021).

One may read the pKi as the negative decadic logarithm of the Ki, by convention in mol/L. The term Emax denotes the maximal effect, on the per cent scale that the assay sets. The pEC50 is the EC50 on a negative log10 scale, so that one unit is a factor of ten. By ED50 is commonly meant the dose that gives a 50% effect, or the effect in half of the subjects.

pEC50, pKi: −log10 of the molar value. Activity calls are given as the source filed them. The rule behind the calls is not given here.

The target of series [1] is T1, Cannabinoid receptor 2 (Homo sapiens, UniProt P34972). Put plainly: Displacement of [3H]CP55940 from human CB2 expressed in HEK293 cell membrane assessed as inhibition constant incubated for 1 hr by TopCount scintillation counting method. Format: cell membranes. In a few lines: (§1)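 Competition binding against [³H]CP-55,940. CB1 from rat brain membranes; CB2 from membranes of HEK293 cells expressing mouse or human CB2. IC50 obtained by nonlinear regression and converted to Ki. Three independent experiments in triplicate; mean with SEM.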
T1 sequence (P34972 whole entry): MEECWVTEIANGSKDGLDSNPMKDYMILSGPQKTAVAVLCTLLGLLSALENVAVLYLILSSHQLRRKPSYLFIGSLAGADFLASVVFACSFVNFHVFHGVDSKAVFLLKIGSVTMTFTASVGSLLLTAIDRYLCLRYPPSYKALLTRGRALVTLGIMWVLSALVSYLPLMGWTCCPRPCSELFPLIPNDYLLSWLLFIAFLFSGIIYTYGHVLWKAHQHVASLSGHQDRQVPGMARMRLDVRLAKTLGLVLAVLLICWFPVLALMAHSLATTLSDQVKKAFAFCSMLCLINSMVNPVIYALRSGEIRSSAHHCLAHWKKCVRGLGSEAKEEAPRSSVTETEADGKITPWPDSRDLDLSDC
A general note: Loss of bound radioactivity is the signal in a displacement assay; it reports binding, not function.

Series [2] concerns the target Cannabinoid receptor 1 (Rattus norvegicus, UniProt P20272). Nature of the series: Displacement of [3H]CP55940 from rat brain membrane CB1 receptor assessed as inhibition constant incubated for 1 hr by TopCount scintillation counting method. Format: cell membranes. In a few lines: as §1
Series [3] concerns the target Cannabinoid receptor 1 (Rattus norvegicus) (UniProt P20272). Put plainly: Displacement of [3H]CP55940 from rat brain membrane CB1 assessed as reduction in maximum binding capacity at 4 nM incubated for 1 hr by TopCount scintillation counting method relative to control. Format: cell membranes. In a few lines: (§2)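 Wash-resistant binding. […] Saturation binding used 25 μg protein, [³H]CP-55,940 at 0.5–23.8 nM and 4 μM unlabeled CP-55,940 for nonspecific binding, 1 h at 30 °C. Samples were filtered and counted by scintillation. Bmax came from one-site fits; % reduction was taken versus untreated control.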

For series [4], the target named is T1, Cannabinoid receptor 2. Nature of the series: Displacement of [3H]CP55940 from CB2 (unknown origin) assessed as reduction in maximum binding capacity at 4 nM incubated for 1 hr by TopCount scintillation counting method relative to control. In a few lines: as §2
The target of series [5] is Cannabinoid receptor 2 (Mus musculus, UniProt P47936). Nature of the series: Displacement of [3H]CP55940 from mouse CB2 expressed in HEK293 cell membrane assessed as inhibition constant incubated for 1 hr by TopCount scintillation counting method. The series is classed as cell membranes. In a few lines: as §1
Cannabinoid receptor 2 (Mus musculus, UniProt P47936), sequence (P47936 whole entry): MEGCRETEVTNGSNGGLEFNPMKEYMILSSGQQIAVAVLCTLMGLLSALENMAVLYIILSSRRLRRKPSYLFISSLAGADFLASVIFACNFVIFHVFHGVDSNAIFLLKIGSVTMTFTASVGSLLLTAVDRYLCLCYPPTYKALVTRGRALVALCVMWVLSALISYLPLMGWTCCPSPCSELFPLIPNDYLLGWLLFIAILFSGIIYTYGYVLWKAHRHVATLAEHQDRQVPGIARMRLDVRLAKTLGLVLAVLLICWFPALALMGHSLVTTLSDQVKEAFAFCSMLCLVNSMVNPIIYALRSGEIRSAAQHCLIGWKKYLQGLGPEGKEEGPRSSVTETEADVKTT
Series [6] deals with T1, Cannabinoid receptor 2. Put plainly: Agonist activity at 3xHA tagged human CB2 receptor expressed in CHO-K1 cells assessed as reduction in forskolin-stimulated cAMP accumulation by measuring maximal efficacy incubated for 30 mins by cAMP assay relative to CP-55940. The series is classed as functional, cell-based. The note with it: filed as agonist. In a few lines: (§3)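 CHO-K1 cells stably expressing 3xHA-tagged CB1 or CB2, plated at 4000 cells/well in Opti-MEM with 1% FBS for 3 h at 37 °C. Cells cotreated with 25 μM RO-20-1724, 20 μM forskolin and agonist for 30 min at 37 °C, then lysed. cAMP read by HTRF (665/620 nm) after 1 h at room temperature in the dark. Data normalized to vehicle and 100 nM CP-55,940; three-parameter nonlinear regression; ≥4 experiments in duplicate.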

The target in series [7] is T2, Cannabinoid receptor 1 (Homo sapiens, UniProt P21554). Nature of the series: Agonist activity at 3xHA tagged human CB1 receptor expressed in CHO-K1 cells assessed as reduction in forskolin-stimulated cAMP accumulation by measuring maximal efficacy incubated for 30 mins by cAMP assay relative to CP-55940. The series is classed as functional, cell-based. Conditions: filed as agonist. A digest of the protocol: as §3
T2 sequence (P21554 whole entry): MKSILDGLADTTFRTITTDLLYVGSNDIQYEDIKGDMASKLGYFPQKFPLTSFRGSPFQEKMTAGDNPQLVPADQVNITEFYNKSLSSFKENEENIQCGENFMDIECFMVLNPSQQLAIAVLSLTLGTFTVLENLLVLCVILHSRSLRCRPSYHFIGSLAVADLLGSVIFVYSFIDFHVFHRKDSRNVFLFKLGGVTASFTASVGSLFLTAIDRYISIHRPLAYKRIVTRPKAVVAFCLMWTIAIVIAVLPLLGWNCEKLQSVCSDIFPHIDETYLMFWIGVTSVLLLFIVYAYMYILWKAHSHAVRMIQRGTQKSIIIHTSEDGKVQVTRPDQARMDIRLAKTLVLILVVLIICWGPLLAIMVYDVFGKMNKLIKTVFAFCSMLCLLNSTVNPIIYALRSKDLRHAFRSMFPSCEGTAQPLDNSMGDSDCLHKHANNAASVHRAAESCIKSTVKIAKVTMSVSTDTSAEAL
A general note: Changes in cAMP serve as a functional read-out for many G protein-coupled receptors.

Series [8] concerns the target T1, Cannabinoid receptor 2. Nature of the series: Agonist activity at 3xHA tagged human CB2 receptor expressed in CHO-K1 cells assessed as reduction in forskolin-stimulated cAMP accumulation incubated for 30 mins by cAMP assay. The series is classed as functional, cell-based.
Series [9] deals with T2, Cannabinoid receptor 1. Nature of the series: Agonist activity at 3xHA tagged human CB1 receptor expressed in CHO-K1 cells assessed as reduction in forskolin-stimulated cAMP accumulation incubated for 30 mins by cAMP assay. The series is classed as functional, cell-based.
Series [10] has as its system Mus musculus. Nature of the series: Induction of hypothermia in C57BL/6 mouse assessed as reduction in body temperature at 0.1 mg/kg, ip measured after 24 hrs. Format: toxicity, organism-based. Conditions: in vivo.
In series [11] the test system is Mus musculus. Put plainly: Antinociceptive activity in CD-1 mouse model of thermal-induced nociception assessed as maximum efficacy causing increase in tail withdrawal latency administered intraperitonially for 6 hrs by tail flick test. Format: functional, organism-based. The note with it: dose 0.03-1 mg/kg. In a few lines:
(§4)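 Male CD-1 mice, 25–30 g, n = 6/dose, each used once. Drug was dissolved in 2% DMSO, 4% Tween 80 and 4% propylene glycol, then diluted with saline, and given ip at 10 mL/kg. Tail immersed in a 52 °C water bath; latency recorded at baseline and at 20, 60, 180 and 360 min after injection. Results expressed as % maximum possible effect; ED50 given with 95% CI.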
For orientation: In hot-plate and tail-flick tests a longer latency is read as antinociception.

For series [12], the system named is Mus musculus. Put plainly: Antinociceptive activity in CD-1 mouse model of thermal-induced nociception assessed as maximum efficacy causing increase in tail withdrawal latency at 0.03 mg/kg, ip measured 60 mins post-injection by tail flick test. Format: functional, organism-based. A digest of the protocol:
as §4

Series [13] deals with Mus musculus. Nature of the series: Antinociceptive activity in CD-1 mouse model of thermal-induced nociception assessed as maximum efficacy causing increase in tail withdrawal latency at 0.03 to 1 mg/kg, ip measured 20 mins post-injection by tail flick test. The series is classed as functional, organism-based. Conditions: dose 0.03-1 mg/kg. In a few lines:
as §4

The nature of series [14]: Toxicity in […] mouse assessed as reduction in gastrointestinal motility by measuring colonic expulsion at 0.1 mg/kg, ip measured after 20 to 220 mins. The series is classed as organism-based. The note with it: in vivo, time 20-220 min. In a few lines:
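Mice, n = 6–7/treatment, given vehicle (DMSO/Tween 80/saline 2:1:17) or 0.1 mg/kg ip. At 20, 120 and 220 min, under light isoflurane, a 2.5 mm glass bead was inserted 2 cm into the rectum. Time to bead expulsion was recorded.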

The test system of series [15] is Mus musculus. Nature of the series: Antinociceptive activity in CD-1 mouse model of thermal-induced nociception assessed as increase in tail withdrawal latency administered intraperitonially for 6 hrs by tail flick test. Format: functional. The note with it: CD-1, ip. A digest of the protocol: as §4
Series [16] in a line: Toxicity in C57BL/6 mouse assessed as reduction in locomotion at 0.1 to 1 mg/kg, ip measured after 20 mins. Conditions: in vivo, dose 0.1-1 mg/kg. Format: organism-based. In a few lines:
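C57BL/6 mice, n = 6–7/treatment, given ip drug in 2% DMSO/1% Tween 80/saline at 0.1–1.0 mg/kg. Habituated to the apparatus in the morning. Placed in an infrared beam activity monitor 20 min after injection; ambulatory and horizontal counts recorded over 10 min.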

Series [17] addresses Cannabinoid receptor 1 (Rattus norvegicus) (UniProt P20272). Put plainly: Displacement of [3H]CP55940 from rat brain membrane CB1 assessed as reduction in maximum binding capacity at 4 nM incubated for 1 hr followed by compound washout and measured after 60 to 180 mins by TopCount scintillation counting method. Format: cell membranes. The note with it: filed as agonist.

Cannabinoid receptor 1 (Rattus norvegicus, UniProt P20272), sequence (P20272 whole entry): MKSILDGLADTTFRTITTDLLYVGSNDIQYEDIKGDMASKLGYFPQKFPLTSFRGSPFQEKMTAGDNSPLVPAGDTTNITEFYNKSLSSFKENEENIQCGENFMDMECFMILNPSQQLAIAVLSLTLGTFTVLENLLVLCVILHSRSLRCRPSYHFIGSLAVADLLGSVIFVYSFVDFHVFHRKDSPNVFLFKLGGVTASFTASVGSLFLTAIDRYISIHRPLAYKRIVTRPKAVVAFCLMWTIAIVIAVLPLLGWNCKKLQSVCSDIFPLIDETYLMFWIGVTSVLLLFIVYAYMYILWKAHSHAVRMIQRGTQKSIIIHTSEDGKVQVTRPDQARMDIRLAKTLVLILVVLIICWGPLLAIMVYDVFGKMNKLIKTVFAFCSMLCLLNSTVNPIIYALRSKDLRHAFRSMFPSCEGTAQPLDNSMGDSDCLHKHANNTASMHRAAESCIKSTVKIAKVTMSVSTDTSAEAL
Cannabinoid receptor 1 (Rattus norvegicus), sequence (P20272 whole entry): as above

Consider `CC1(C)Oc2cc(C3(CCCCCCCN=[N+]=[N-])CCCC3)cc(O)c2[C@@H]2C[C@H](CN=[N+]=[N-])CC[C@H]21`, for which the pKi is 8.82 in [1], 9.15 in series [2] and 8.92 in series [5]. Besides, the Bmax in [3] amounted to 28%; in series [4] it was 21%.

As to `CC1(C)Oc2cc(C3(CCCCCCC#N)CCCC3)cc(O)c2[C@@H]2C[C@H](CO)CC[C@H]21`, the maximal response (Emax) in [6] turned out to be 61%; in [7], 112%. Moreover, the pKi in [1] is 8.85; in [2], 9.10; in series [5] it was 9.00. Moreover, the Bmax came out at 68% in [3] (filed as agonist) and 45% in series [4] (filed as agonist). The pEC50 in series [8] is 9.02; in series [9], 9.51.

Consider `CC1(C)Oc2cc(C3(CCCCCCCC#N)CCCC3)cc(O)c2[C@@H]2C[C@H](CN=C=S)CC[C@H]21`, for which the negative-log Ki (pKi) is 9.22 in [1], 9.40 in series [2] and 8.72 in series [5]. For the same compound, the result in series [3] and in [4] was inactive.

Consider `CC1(C)Oc2cc(C3(CCCCCCCC#N)CCCC3)cc(O)c2[C@@H]2C[C@H](CO)CC[C@H]21`, for which the pKi in series [1] is 9.40; in series [2], 9.30; in series [5], 9.05. Moreover, the figures for the Bmax in series [3] (filed as agonist) and in [4] (filed as agonist) were 60% and 40%, respectively.

Regarding `CC1(C)Oc2cc(C3(CCCCCCN=[N+]=[N-])CCCC3)cc(O)c2[C@@H]2C[C@H](CO)CC[C@H]21`, the negative-log Ki (pKi) is 9.10 in series [1], 9.40 in series [2] and 9.10 in [5]. Also, the Bmax in series [3] (filed as agonist) stood at 87%; in series [4] (filed as agonist) it was 65%.

Consider `CCCCCCC(C)(C)c1cc(O)c2c(c1)OC(C)(C)[C@@H]1CC[C@@H](CO)C[C@@H]21`, for which the pKi in series [1] was 8.68; in [2] it was 8.52. The result in series [3] and in [4] was inactive.

Regarding `CC1(C)Oc2cc(C3(CCCCCCN=C=S)CCCC3)cc(O)c2[C@@H]2C[C@H](CO)CC[C@H]21`, the Emax was determined as 57% in [6] and 104% in [7]. For the same compound, the pKi in series [1] was 8.89; in [2], 8.96; in series [5] it was 9.05. Also, the Bmax amounted to 39% in [3] and 34% in series [4]. Also, the pEC50 in series [8] is 8.57; in series [9], 9.28.

For `CC1(C)Oc2cc(C3(CCCCCCCC#N)CCCC3)cc(O)c2[C@@H]2C[C@H](CN=[N+]=[N-])CC[C@H]21`, the pKi was 9.52 in [1], 9.52 in series [2] and 8.85 in series [5]. The result in series [3] and in [4] was inactive.

`CC(C)(CCCCCCC#N)c1cc(O)c2c(c1)OC(C)(C)[C@@H]1CC[C@@H](CO)C[C@@H]21`: the Activity entry is “Toxic” in [10], “Dose-Dependent Effect” in series [11], “Toxic” in series [14] and “Toxic” in series [16]. For the same compound, the maximal response (Emax) was 70% in series [6] and 103% in series [7]. In addition, the pKi in [1] was 9.40; in [2] it was 9.40; in series [5] it was 9.10. For the same compound, the outcome in series [12] was inactive. In addition, the outcome in series [13] and in series [17] was Active. Moreover, the Bmax in [3] (filed as agonist) is 76%; in series [4] (filed as agonist), 60%. Also, the negative logarithm of the EC50 (pEC50) in series [8] was 9.42; in series [9], 10.06. For the same compound, the ED50 in series [15] was determined as 0.12 mg/kg.

`CC(C)(CCCCCCN=[N+]=[N-])c1cc(O)c2c(c1)OC(C)(C)[C@@H]1CC[C@@H](CO)C[C@@H]21`: the results for the Emax in series [6] and in [7] were 72% and 99%, respectively. For the same compound, the values for the pKi in series [1], in [2] and in series [5] were 8.85, 9.39 and 9.10, respectively. Besides, the values for the Bmax in series [3] (filed as agonist) and in [4] (filed as agonist) were 75% and 63%, respectively. The negative-log EC50 (pEC50) in [8] was 9.11; in series [9] it was 10.01.

As to `CC(C)(CCCCCCN=C=S)c1cc(O)c2c(c1)OC(C)(C)[C@@H]1CC[C@@H](CO)C[C@@H]21`, the values for the Emax in series [6] and in [7] were 107% and 96%, respectively. Moreover, the pKi is 8.50 in [1], 9.41 in [2] and 9.10 in [5]. For the same compound, the Bmax in [3] (filed as agonist) came out at 65%; in series [4] (filed as agonist), 75%. Moreover, the results for the pEC50 in series [8] and in series [9] were 8.26 and 8.24, respectively.

For the compound `CC1(C)Oc2cc(C3(CCCCCCCN=[N+]=[N-])CCCC3)cc(O)c2[C@@H]2C[C@H](CO)CC[C@H]21`, the pKi in series [1] was 8.82; in series [2], 9.30; in series [5] it was 8.80. The results for the Bmax in [3] (filed as agonist) and in series [4] were 48% and 37%, respectively.

On to `CC1(C)Oc2cc(C3(CCCCCCCN=C=S)CCCC3)cc(O)c2[C@@H]2C[C@H](CN=C=S)CC[C@H]21`, for which the pKi was 8.38 in series [1], 7.42 in series [2] and 7.84 in [5]. Besides, the Bmax in series [3] is 37%; in series [4], 15%.

As for `CC1(C)Oc2cc(C3(CCCCCCCN=C=S)CCCC3)cc(O)c2[C@@H]2C[C@H](CO)CC[C@H]21`, the Emax in series [6] came to 74%; in [7], 105%. Further, the pKi in series [1] was 9.00; in series [2] it was 9.40; in series [5], 8.96. Further, the Bmax in series [3] (filed as agonist) turned out to be 51%; in series [4], 19%. Also, the pEC50 is 9.41 in series [8] and 9.37 in series [9].
